According to ChEMBL document CHEMBL1157719, “1-Indol-1-yl-propan-2-ones and related heterocyclic compounds as dual inhibitors of cytosolic phospholipase A(2)alpha and fatty acid amide hydrolase” (Bioorg Med Chem, 2010):
Calls of active or inactive are those of the source. The rule behind the calls is not given here.

Tests used:
[1] = biological target: T1, Cytosolic phospholipase A2 (Homo sapiens, UniProt P47712); experiment: Inhibition of cPLA2 from human platelets by RP-HPLC
T1 sequence (P47712 whole entry): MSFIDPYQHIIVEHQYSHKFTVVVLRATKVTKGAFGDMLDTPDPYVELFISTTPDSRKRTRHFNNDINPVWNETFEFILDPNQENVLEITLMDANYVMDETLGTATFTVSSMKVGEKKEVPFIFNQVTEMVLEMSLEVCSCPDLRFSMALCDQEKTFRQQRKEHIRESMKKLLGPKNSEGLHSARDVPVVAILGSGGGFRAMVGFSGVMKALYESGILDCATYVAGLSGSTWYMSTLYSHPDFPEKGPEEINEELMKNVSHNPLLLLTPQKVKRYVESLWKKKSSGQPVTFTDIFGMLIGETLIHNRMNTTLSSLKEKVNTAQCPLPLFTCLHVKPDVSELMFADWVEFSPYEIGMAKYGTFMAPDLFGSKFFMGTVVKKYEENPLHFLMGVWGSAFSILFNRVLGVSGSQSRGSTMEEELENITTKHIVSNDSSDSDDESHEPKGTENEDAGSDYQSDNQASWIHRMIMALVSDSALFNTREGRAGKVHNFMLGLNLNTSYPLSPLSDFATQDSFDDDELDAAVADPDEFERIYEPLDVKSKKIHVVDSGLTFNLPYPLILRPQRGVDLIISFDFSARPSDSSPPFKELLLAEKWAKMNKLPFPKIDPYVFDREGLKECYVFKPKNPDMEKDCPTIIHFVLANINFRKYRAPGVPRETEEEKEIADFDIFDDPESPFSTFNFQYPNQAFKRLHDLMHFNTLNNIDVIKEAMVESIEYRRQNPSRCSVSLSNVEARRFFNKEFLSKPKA
Method in brief: (§1)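 cPLA2α purified from human platelets; substrate sonicated covesicles of SAPC 200 μM and 1,2-dioleoyl-sn-glycerol 100 μM. Reaction 60 min, stopped with acetonitrile/methanol/0.1 M EDTA-Na2 containing 4-undecyloxybenzoic acid internal standard and NDGA. Arachidonic acid released measured by RP-HPLC, UV 200 nm, after solid-phase extraction, with vs without inhibitor; max 10 μM. IC50 means of at least two independent determinations.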

[2] = inhibition of MAGL up to 10 uM
Method in brief: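 MAGL set up like the FAAH assay, using pyrene-labelled substrate 1,3-dihydroxypropan-2-yl 4-pyren-1-ylbutanoate; product measured by RP-HPLC with fluorescence detection; highest test concentration 10 μM.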

[3] = biological target: T2, Fatty-acid amide hydrolase 1 (Rattus norvegicus, UniProt P97612); experiment: Inhibition of FAAH from rat brain microsomes by RP-HPLC
T2 sequence (P97612 whole entry): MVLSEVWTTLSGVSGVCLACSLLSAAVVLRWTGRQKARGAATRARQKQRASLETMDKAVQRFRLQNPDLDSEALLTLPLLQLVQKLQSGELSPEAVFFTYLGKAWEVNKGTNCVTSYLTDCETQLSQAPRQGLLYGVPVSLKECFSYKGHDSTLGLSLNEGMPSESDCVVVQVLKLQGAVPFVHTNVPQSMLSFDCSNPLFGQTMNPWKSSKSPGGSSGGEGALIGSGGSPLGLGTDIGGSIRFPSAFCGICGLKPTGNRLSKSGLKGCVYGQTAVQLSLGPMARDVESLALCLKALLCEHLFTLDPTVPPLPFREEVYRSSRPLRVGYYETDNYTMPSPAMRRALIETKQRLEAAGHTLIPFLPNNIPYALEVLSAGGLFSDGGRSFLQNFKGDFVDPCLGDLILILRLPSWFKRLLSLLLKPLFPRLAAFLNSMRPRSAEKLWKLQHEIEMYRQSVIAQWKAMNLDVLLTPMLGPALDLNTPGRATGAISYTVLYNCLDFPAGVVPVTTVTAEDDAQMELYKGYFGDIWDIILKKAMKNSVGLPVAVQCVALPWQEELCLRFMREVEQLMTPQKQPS

[4] = biological target: T3, Fatty-acid amide hydrolase 1 (Rattus norvegicus) (UniProt P97612); experiment: Inhibition of FAAH from rat brain microsomes at 10 uM by RP-HPLC
T3 sequence (whole entry): T2 sequence (P97612 whole entry)
Method in brief: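 Rat brain microsomes as FAAH source; substrate N-(2-hydroxyethyl)-4-pyren-1-ylbutanamide 100 μM solubilized with Triton X-100 0.2%. Incubated 45 min, then stopped with acetonitrile/methanol plus internal standard 6-pyren-1-ylhexanoic acid. Released 4-pyren-1-ylbutanoic acid quantified directly by RP-HPLC with fluorescence (ex 340, em 380 nm), with vs without inhibitor. Inhibitor max 10 μM; IC50 means of at least two independent determinations.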

[5] = biological target: T4, Cytosolic phospholipase A2 (Homo sapiens) (UniProt P47712); experiment: Inhibition of cPLA2 from human platelets at 10 uM by RP-HPLC; method in brief: as §1
T4 sequence (whole entry): T1 sequence (P47712 whole entry)

Compound	IC50 [1] [nM]	inhibition [2]	IC50 [3] [nM]	inhibition [4]	inhibition [5]
CCCCCCCCc1ccc(OCC(=O)Cn2cnc(C(=O)O)c2)cc1	5300	inactive	1900		
CCCCCCCCc1ccc(OCC(=O)Cn2nnc3ccccc32)cc1	2200	inactive	47		
CCCCCCCCc1ccc(OCC(=O)Cn2cc(C(=O)OC)c3cc(C(=O)O)ccc32)cc1		inactive		inactive	
CCCCCCCCc1ccc(OCC(=O)Cn2ccc3cc(C(=O)O)ccc32)cc1		inactive	2800		
CCCCCCCCc1ccc(OCC(=O)Cn2cc(C=O)c3cc(C(=O)O)ccc32)cc1		inactive		inactive	
CCCCCCCCc1ccc(OCC(=O)Cn2ccc(C(=O)O)c2)cc1	5000	inactive	3600		
CCCCCCCCc1ccc(OCC(=O)Cn2ccc3c(C(=O)O)cccc32)cc1	> 10000	inactive	> 10000	40%	
CCCCCCCCc1ccc(OCC(=O)Cn2cc(C(C)=O)c3cc(C(=O)O)ccc32)cc1	12	inactive		inactive	
CCCCCCCCc1ccc(OCC(=O)Cn2ccc3cc(OC)ccc32)cc1		inactive	> 10000	22%	inactive
CCCCCCCCc1ccc(OCC(=O)Cn2ncc3cc(C(=O)O)ccc32)cc1		inactive	160		
CCCCCCCCc1ccc(OCC(=O)Cn2ccc3ccccc32)cc1		inactive		inactive	inactive
CCCCCCCCc1ccc(OCC(=O)Cn2c(C(=O)O)cc3ccccc32)cc1		inactive		inactive	inactive
CCCCCCCCc1ccc(OCC(=O)Cn2ccc3cc(C(=O)OC)ccc32)cc1	> 10000	inactive		inactive	
CCCCC/C=C\C/C=C\C/C=C\C/C=C\CCCC(=O)C(F)(F)F [ARACHIDONYL TRIFLUOROMETHYLKETONE]		inactive	3700		
CCCCCCCCc1ccc(OCC(=O)Cn2cccc2C(=O)O)cc1		inactive		inactive	inactive
CCCCCCCCc1ccc(OCC(=O)Cn2nnc3cc(C(=O)O)ccc32)cc1		inactive	140		
CCCCCCCCc1ccc(OCC(=O)Cn2cnc3ccc(C(=O)O)cc32)cc1		inactive	3100		
CCCCCCCCc1ccc(OCC(=O)Cn2cccn2)cc1	> 10000	inactive	2000		43%
CCCCCCCCc1ccc(OCC(=O)Cn2ncc3ccc(C(=O)O)cc32)cc1		inactive	> 10000	23%	
CCCCCCCCc1ccc(OCC(=O)Cn2cc(C(=O)O)cn2)cc1	1800	inactive	110		
CCCCCCCCc1ccc(OCC(=O)Cn2ccc(C(=O)O)n2)cc1	8200	inactive	> 10000	39%	
CCCCCCCCc1ccc(OCC(=O)Cn2cc(C#N)c3cc(C(=O)O)ccc32)cc1		inactive		inactive	

Compound	IC50 [1] [nM]	inhibition [2]	IC50 [3] [nM]	inhibition [4]	inhibition [5]
CCCCCCCCc1ccc(OCC(=O)Cn2ccc3cc(C#N)ccc32)cc1	> 10000	inactive	> 10000	42%	
CCCCCCCCc1ccc(OCC(=O)Cn2ncc3ccccc32)cc1		inactive	5000		inactive
CCCCCCCCc1ccc(OCC(=O)Cn2cncc2C(=O)O)cc1	> 10000	inactive		inactive	18%
CCCCCCCCc1ccc(OCC(=O)Cn2ccc3cc(Cl)ccc32)cc1		inactive		inactive	inactive
CCCCCCCCc1ccc(OCC(=O)Cn2cc(C(=O)O)c3cc(C(=O)O)ccc32)cc1		inactive		inactive	
CCCCCCCCc1ccc(OCC(=O)Cn2cnc3ccccc32)cc1	> 10000	inactive	1000		36%
CCCCCCCCc1ccc(OCC(=O)Cn2ccc3cc(C(N)=O)ccc32)cc1		inactive	6400		
CCCCCCCCCCOc1ccc(OCC(=O)COc2ccc(C(=O)O)cc2)cc1		inactive	59		
NC(=O)c1cccc(-c2cccc(OC(=O)NC3CCCCC3)c2)c1					inactive
CCCCCCCCc1ccc(OCC(=O)Cn2cnc3cc(C(=O)O)ccc32)cc1		inactive	610		
CCCCCCCCc1ccc(OCC(=O)Cn2ccnc2)cc1	500	inactive	760		
O=C(CCCCCc1ccccc1)c1nc2ncccc2o1			9		inactive
CCCCCCCCc1ccc(OCC(=O)Cn2cc(C(C)(C)C)c3cc(C(=O)O)ccc32)cc1		inactive		inactive	
CCCCCCCCc1ccc(OCC(=O)Cn2ccc3cc(C)ccc32)cc1		inactive		inactive	inactive
CCCCCCCCc1ccc(OCC(=O)Cn2cc(Cl)c3cc(C(=O)O)ccc32)cc1		inactive		inactive	
CCCCCCCCc1ccc(OCC(=O)Cn2nnc3ccc(C(=O)O)cc32)cc1		inactive	200		
CCCCCCCCc1ccc(OCC(=O)Cn2ccc3ccc(C(=O)O)cc32)cc1		inactive		inactive	
CC(C)CN(Cc1ccccc1-c1ccccc1)[C@@H]1C[C@@H](CNC(=O)/C=C/c2ccc(/C=C3\SC(=O)NC3=O)cc2)N(C(=O)c2ccccc2C(=O)c2ccc(F)cc2F)C1	31			inactive	
CCCCCCCCc1ccc(OCC(=O)Cn2cccc2)cc1		inactive		inactive	inactive
CCCCCCCCc1ccc(OCC(=O)Cn2nccc2C(=O)O)cc1	> 10000	inactive		inactive	21%
CCCCCCCCc1ccc(OCC(=O)Cn2cc(C(=O)O)c3ccccc32)cc1	> 10000	inactive		inactive	
CCCCCCCCc1ccc(OCC(=O)Cn2ccc3cc(C=O)ccc32)cc1		inactive	> 10000	45%	
